# Source: ChEMBL document CHEMBL1221395, “Synthesis, anticancer activity and mitochondrial mediated apoptosis inducing ability of 2,5-diaryloxadiazole-pyrrolobenzodiazepine conjugates” (Bioorg Med Chem, 2010)
# Activity calls are given as the source filed them. No cut-off for these calls is given here.
# Assays:
# A-375 [1] = experiment: Induction of apoptosis in human A375 cells assessed as increase in Bax protein level at 4 uM after 24 hrs by Western blotting; assay type: functional, cell-based
# Summary of the method: (§1)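 A375 cells treated at 4 µM for 24 h. Lysates cleared at 12,000 rpm for 10 min, and protein quantified by Bradford. 30 µg per lane run on 12% SDS-PAGE and transferred to PVDF. Blocked 2 h in TBST with 5% blocking powder. Primary antibody overnight at 4 °C, HRP secondary (1:2000) 1 h at room temperature. β-actin used as loading control; untreated cells as control.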
# A-375 [2] = experiment: Induction of apoptosis in human A375 cells assessed as increase in Caspase 3 activation at 4 uM after 24 hrs by fluorimetry; assay type: functional, cell-based
# Summary of the method: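 A375 cells exposed to 4 µM compound. Cell lysate incubated with DEVD-AFC substrate, with or without DEVD-CHO inhibitor, at 37 °C for 1 h in a fluorescent caspase-3 kit. Fluorescence read at excitation 400 nm, emission 505 nm.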
# [3] = Cytotoxicity against human DWD cells by SRB assay
# MCF7 = experiment: Cytotoxicity against human MCF7 cells by sulforhodamine B assay
# A-375 [4] = experiment: Antitumor activity against human A375 cells assessed as upregulation of p53 protein level at 4 uM after 24 hrs by Western blotting; assay type: functional, cell-based; summary of the method: as §1
# A2780 = experiment: Cytotoxicity against human A2780 cells by SRB assay
# [5] = Cytotoxicity against human Gurav cells after 24 hrs by WST-1 assay; assay type: functional
# PC-3 [6] = experiment: Antitumor activity against human PC3 cells xenografted in NOD-SCID mouse at 20 mg/kg, ip q4d on day 1, 5 and 9; assay type: functional, organism-based; set-up: dose 20 mg/kg
# Summary of the method: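 Human prostate cancer PC-3 xenografts in male NOD-SCID mice. Dosed 20 mg/kg intraperitoneally on days 1, 5 and 9 (q4d). Tumour weight and body weight/survival followed over about 31 days. Adriamycin 5 mg/kg and untreated groups served as comparators.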
# A-375 [7] = experiment: Antitumor activity against human A375 cells assessed as upregulation of p21 protein level at 4 uM after 24 hrs by Western blotting; assay type: functional, cell-based; summary of the method: as §1
# A-375 [8] = experiment: Cell cycle arrest in human A375 cells assessed as accumulation at S phase after 24 hrs by FACS flow cytometry; set-up: concentration or dose not given beside the values
# A-375 [9] = experiment: Induction of apoptosis in human A375 cells assessed as increase in PARP protein level at 4 uM after 24 hrs by Western blotting; assay type: functional, cell-based; summary of the method: as §1
# ZR-75-1 = experiment: Cytotoxicity against human ZR-75-1 cells by SRB assay
# A-375 [10] = experiment: Cell cycle arrest in human A375 cells assessed as accumulation at G1 phase after 24 hrs by FACS flow cytometry; set-up: concentration or dose not given beside the values
# A-375 [11] = experiment: Cell cycle arrest in human A375 cells assessed as accumulation at Sub-G1 phase after 24 hrs by FACS flow cytometry; set-up: concentration or dose not given beside the values
# Mus musculus [12] = experiment: Toxicity against SCID mouse assessed as mortality at 20 mg/kg, ip q4d on day 1, 5 and 9; assay type: organism-based; set-up: dose 20 mg/kg, route intraperitoneal; details: in vivo
# Summary of the method: (§2)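 Male NOD-SCID mice carrying human prostate PC-3 xenografts were dosed at 20 mg/kg ip on days 1, 5 and 9 (q4d). Mortality and body weight were followed over days 1–31, alongside a control group and an adriamycin 5 mg/kg arm. Tumour weight was recorded over the same period.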
# [13] = Toxicity against SCID mouse; assay type: organism-based; details: in vivo
# Mus musculus [14] = experiment: Toxicity against SCID mouse assessed as weight loss at 20 mg/kg, ip q4d on day 1, 5 and 9; assay type: organism-based; set-up: dose 20 mg/kg, route intraperitoneal; details: in vivo; summary of the method: as §2
# A-375 [15] = experiment: Cell cycle arrest in human A375 cells assessed as accumulation at G2/M phase after 24 hrs by FACS flow cytometry; set-up: concentration or dose not given beside the values
# KB = experiment: Cytotoxicity against human KB cells by SRB assay
# SiHa = experiment: Cytotoxicity against human SiHa cells after 24 hrs by SRB assay
# A-375 [16] = experiment: Induction of apoptosis in human A375 cells assessed as increase in cytochrome C protein level at 4 uM after 24 hrs by Western blotting; assay type: functional, cell-based; summary of the method: as §1
# [17] = Lipophilicity, log P of the compound; assay type: physicochemical; details: octanol/water
# COLO 205 = experiment: Cytotoxicity against human COLO205 cells after 24 hrs by SRB assay; details: COLO 205, 24 h
# Calf thymus DNA = experiment: Binding affinity to calf thymus DNA assessed as change in melting temperature after 18 hrs; assay type: nucleic-acid assay; details: Bos taurus
# Summary of the method: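 Thermal melting with duplex CT-DNA (100 µM in phosphate) and ligand (20 µM), added from methanol stock, [PBD]/[DNA] 1:5, in 10 mM sodium phosphate + 1 mM EDTA, pH 7.00; incubated at 37 °C for 18 h. A260 monitored while heating at 1 °C/min over 40–90 °C. Tm taken from d(A260)/dT maxima, corrected for methanol; ΔTm = Tm(DNA+ligand) − Tm(DNA alone); at least three determinations.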
# PC-3 [18] = experiment: Cytotoxicity against human PC3 cells after 24 hrs by WST-1 assay; assay type: functional; details: PC-3, 24 h
# A549 = experiment: Cytotoxicity against human A549 cells after 24 hrs by WST-1 assay; assay type: functional; details: A549, 24 h
# HOP-62 = experiment: Cytotoxicity against human HOP62 cells after 24 hrs by WST-1 assay; assay type: functional; details: HOP-62, 24 h
# A-375 [19] = experiment: Antitumor activity against human A375 cells assessed as upregulation of pRb protein level at 4 uM after 24 hrs by Western blotting; assay type: functional, cell-based; summary of the method: as §1
smiles,measurement,setting,value
COc1ccc(-c2nnc(-c3ccc(OC)c(OCCCCCOc4cc5c(cc4OC)C(=O)N4CCC[C@H]4C=N5)c3)o2)cc1OC,Activity,A-375 [1],Active
same,Activity,A-375 [2],Active
same,GI50,[3],< 100 nM
same,GI50,MCF7,< 100 nM
same,Activity,A-375 [4],Active
same,GI50,A2780,< 100 nM
same,GI50,[5],< 100 nM
same,Activity,PC-3 [6],Active
same,Activity,A-375 [7],Active
same,Activity,A-375 [8],2.68%
same,Activity,A-375 [9],Active
same,GI50,ZR-75-1,< 100 nM
same,Activity,A-375 [10],59.66%
same,Activity,A-375 [11],36.66%
same,Activity,Mus musculus [12],Non-toxic
same,MTD,[13],< 50 mg/kg
same,Activity,Mus musculus [14],Non-toxic
same,Activity,A-375 [15],0.99%
same,GI50,KB,< 100 nM
same,GI50,SiHa,< 100 nM
same,Activity,A-375 [16],Active
same,logP,[17],4.68
same,GI50,COLO 205,< 100 nM
same,ΔTm,Calf thymus DNA,5.8 °C
same,GI50,PC-3 [18],< 100 nM
same,GI50,A549,< 100 nM
same,GI50,HOP-62,< 100 nM
same,Activity,A-375 [19],Active
